The text below walks through data of BindingDB's records for doi:10.1021/jm001079l (Umr 8525 Cnrs - Universit&#233, 2001).

The target in this assay is Trypanothione reductase (Trypanosoma cruzi, UniProt P28593). The assay can be described thus: Inhibitory activity against Trypanosoma cruzi trypanothione disulfide reductase, assay in presence of 57 uM T(S)2. In short, it runs like this:
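Assay contained 250 µM NADPH, 57 µM T(S)₂, inhibitor at 0.3–50 µM and 1% DMSO final. Started with enzyme; NADPH loss followed at 340 nm. IC50 in duplicate.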

Broadly, the IC50 is the midpoint of a concentration-inhibition curve.

Trypanothione reductase, sequence (P28593 whole entry): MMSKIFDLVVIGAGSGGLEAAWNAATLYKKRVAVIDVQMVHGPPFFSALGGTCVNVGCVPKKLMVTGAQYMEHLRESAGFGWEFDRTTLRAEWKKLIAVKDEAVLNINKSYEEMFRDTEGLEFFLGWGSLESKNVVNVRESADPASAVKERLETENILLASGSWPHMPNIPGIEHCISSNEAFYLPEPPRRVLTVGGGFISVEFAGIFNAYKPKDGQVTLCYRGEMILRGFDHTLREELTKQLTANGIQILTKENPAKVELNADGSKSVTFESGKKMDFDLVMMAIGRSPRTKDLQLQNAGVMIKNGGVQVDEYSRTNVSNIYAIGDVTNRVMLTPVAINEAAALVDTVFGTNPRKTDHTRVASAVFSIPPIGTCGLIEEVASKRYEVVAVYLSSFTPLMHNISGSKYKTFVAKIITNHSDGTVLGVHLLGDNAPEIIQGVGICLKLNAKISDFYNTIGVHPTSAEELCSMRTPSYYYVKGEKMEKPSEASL

As to `Cc1c(N=CCCNCCCCNCCCN)c(O)c2c(O)cccc2c1O`, the 50% inhibitory concentration (IC50) was determined as 28 µM.

In the case of `Cc1c(N=CCCCN)c(O)c2ccccc2c1O` [2-(4-Amino-butylamino)-3-methyl-[1,4]naphthoquinone], the IC50 is over 57 µM.

With `Cc1c(N=CCCN2CCN(C)CC2)c(O)c2ccccc2c1O` [2-Methyl-3-[3-(4-methyl-piperazin-1-yl)-propylamino]-[1,4]naphthoquinone], the IC50 was over 57 µM.

Take `Cc1c(N=CCCC=Nc2c(C)c(O)c3ccccc3c2O)c(O)c2ccccc2c1O` [2-methyl-3-[4-(3-methyl-1,4-dioxo-1,4-dihydro-2-naphthalenylamino)butylamino]-1,4-dihydro-1,4-naphthalenedione]: the IC50 is over 57 µM.

For the molecule `Cc1c(N=CCCNCCCCNCCCN)c(O)c2ccccc2c1O` [2-{3-[4-(3-Amino-propylamino)-butylamino]-propylamino}-3-methyl-[1,4]naphthoquinone], the 50% inhibitory concentration (IC50) came to 28 µM.

With `Cc1c(N=CCCCN)c(O)c2c(O)cccc2c1O` [3-(4-Amino-butylamino)-5-hydroxy-2-methyl-[1,4]naphthoquinone], the IC50 was over 57 µM.

Consider `Cc1c(C=CC(=O)NCCCCNCCCNC(=O)C=Cc2c(C)c(O)c3cccc(O)c3c2O)c(O)c2c(O)cccc2c1O` [3-(8-Hydroxy-3-methyl-1,4-dioxo-1,4-dihydro-naphthalen-2-yl)-N-(4-{3-[3-(8-hydroxy-3-methyl-1,4-dioxo-1,4-dihydro-naphthalen-2-yl)-propionylamino]-propylamino}-butyl)-propionamide], for which the IC50 was 2.9 µM.

Regarding `Cc1c(C=CC(=O)O)c(O)c2c(O)cccc2c1O` [3-(8-Hydroxy-3-methyl-1,4-dioxo-1,4-dihydro-naphthalen-2-yl)-propionic acid], the IC50 is over 50 µM.

Consider `CN1CCN(CCCNC(=O)C=Cc2c(CCC(=O)NCCCN3CCN(C)CC3)c(O)c3cccc(O)c3c2O)CC1` [3-(8-Hydroxy-3-{2-[3-(4-methyl-piperazin-1-yl)-propylcarbamoyl]-ethyl}-1,4-dioxo-1,4-dihydro-naphthalen-2-yl)-N-[3-(4-methyl-piperazin-1-yl)-propyl]-propionamide], for which the IC50 is over 50 µM.

Take `Cc1c(C=CCC(=O)NCCCNCCCNC(=O)CC=Cc2c(C)c(O)c3ccccc3c2O)c(O)c2ccccc2c1O` [4-(3-Methyl-1,4-dioxo-1,4-dihydro-naphthalen-2-yl)-N-(3-{3-[4-(3-methyl-1,4-dioxo-1,4-dihydro-naphthalen-2-yl)-butyrylamino]-propylamino}-propyl)-butyramide]: the half-maximal inhibitory concentration (IC50) came to 11 µM.

Consider `CN1CCN(CCCNC(=O)CC=Cc2c(CCCC(=O)NCCCN3CCN(C)CC3)c(O)c3cccc(O)c3c2O)CC1` [4-(5-Hydroxy-3-{3-[3-(4-methyl-piperazin-1-yl)-propylcarbamoyl]-propyl}-1,4-dioxo-1,4-dihydro-naphthalen-2-yl)-N-[3-(4-methyl-piperazin-1-yl)-propyl]-butyramide], for which the IC50 came to 11 µM.

On to `Cc1c(C=CCC(=O)NCCCN2CCN(CCCNC(=O)CC=Cc3c(C)c(O)c4cccc(O)c4c3O)CC2)c(O)c2c(O)cccc2c1O` [4-(8-Hydroxy-3-methyl-1,4-dioxo-1,4-dihydro-naphthalen-2-yl)-N-[3-(4-{3-[4-(8-hydroxy-3-methyl-1,4-dioxo-1,4-dihydro-naphthalen-2-yl)-butyrylamino]-propyl}-piperazin-1-yl)-propyl]-butyramide], for which the IC50 came out at 2.3 µM.

For `Cc1c(C=CCC(=O)O)c(O)c2c(O)cccc2c1O` [4-(8-Hydroxy-3-methyl-1,4-dioxo-1,4-dihydro-naphthalen-2-yl)-butyric acid], the IC50 is over 50 µM.

With `Cc1c(N=CCCN2CCN(C)CC2)c(O)c2c(O)cccc2c1O` [5-Hydroxy-2-methyl-3-[3-(4-methyl-piperazin-1-yl)-propylamino]-[1,4]naphthoquinone], the IC50 was over 57 µM.

As for `O=C(O)CCCC=Cc1c(CCCCCC(=O)O)c(O)c2ccccc2c1O` [6-[3-(5-Carboxy-pentyl)-1,4-dioxo-1,4-dihydro-naphthalen-2-yl]-hexanoic acid], the IC50 was over 50 µM.

Consider `Cc1c(CC=NC(=O)OC(C)(C)C)c(O)c2ccccc2c1O` [[2-(3-Methyl-1,4-dioxo-1,4-dihydro-naphthalen-2-yl)-ethyl]-carbamic acid tert-butyl ester], for which the 50% inhibitory concentration (IC50) was over 50 µM.

For `Cc1c(CC=NC(=O)OC(C)(C)C)c(O)c2c(O)cccc2c1O` [[2-(8-Hydroxy-3-methyl-1,4-dioxo-1,4-dihydro-naphthalen-2-yl)-ethyl]-carbamic acid tert-butyl ester], the IC50 was over 25 µM.

In the case of `Cc1c(C=CCNC(=O)OC(C)(C)C)c(O)c2c(O)cccc2c1O` [[3-(8-Hydroxy-3-methyl-1,4-dioxo-1,4-dihydro-naphthalen-2-yl)-propyl]-carbamic acid tert-butyl ester], the IC50 was over 25 µM.
